Assay results published in ChEMBL document CHEMBL4689842, “EUbOPEN Chemogenomics Library wave 1” (2021).

Tested on: HEK-293T
Assay: Multiplex assay against HEK293T;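 on Population Tubulin-Different-Phenotype (%): share of the cells with healthy nuclei that show this phenotype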
Type: toxicity, cell-based
Details: human
Summary of the method: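 Live cells were stained at seeding with Hoechst33342, BioTracker Green Microtubule Cytoskeleton Dye, MitoTracker Red and Annexin V Alexa Fluor 680, then imaged on a CQ1 microscope at 37°C and 5% CO2 after compound addition. CellPathfinder machine-learning gating split cells into Hoechst high-intensity objects or normal cells. Normal cells were split into healthy, pyknosed or fragmented nuclei, and pyknosed cells into mitotic or apoptotic. Tubulin, mitochondrial-mass and membrane-permeability phenotypes are per cents of healthy-nucleus cells.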

[1] = 12 h, 1 µM, compound concentration 1 uM, replicate 1
[2] = 12 h, 1 µM, compound concentration 1 uM, replicate 2
[3] = 12 h, 10 µM, compound concentration 10 uM, replicate 1
[4] = 12 h, 10 µM, compound concentration 10 uM, replicate 2
[5] = 24 h, 1 µM, compound concentration 1 uM, replicate 1
[6] = 24 h, 1 µM, compound concentration 1 uM, replicate 2
[7] = 24 h, 10 µM, compound concentration 10 uM, replicate 1
[8] = 24 h, 10 µM, compound concentration 10 uM, replicate 2
[9] = 48 h, 1 µM, compound concentration 1 uM, replicate 1
[10] = 48 h, 1 µM, compound concentration 1 uM, replicate 2
[11] = 48 h, 10 µM, compound concentration 10 uM, replicate 1
[12] = 48 h, 10 µM, compound concentration 10 uM, replicate 2

## Cl.Oc1ccc2c3c1O[C@H]1c4[nH]c5c(c4C[C@@]4(O)[C@@H](C2)N(CC2CC2)CC[C@]314)C[C@@]1(O)[C@H]2Cc3ccc(O)c4c3[C@@]1(CCN2CC1CC1)[C@H]5O4
[1]
  Population Apoptotic (%): 47%
  Population Fragmented Nuclei (%): 8%
  Population Healthy Nuclei (%): 45%
  Population Hoechst High Intensity Objects (%): 13%
  Population Membrane Permeable-Phenotype (%): 0%
  Population Mitochondria Different-Phenotype (%): 74%
  Population Mitotic Cells (%): 52%
  Population Normal (%): 86%
  Population Pyknosed Nuclei (%): 45%
  Population Tubulin-Different-Phenotype (%): 46%
  Total Cell Count: 294
[2]
  Population Apoptotic (%): 10%
  Population Fragmented Nuclei (%): 4%
  Population Healthy Nuclei (%): 38%
  Population Hoechst High Intensity Objects (%): 5%
  Population Membrane Permeable-Phenotype (%): 8%
  Population Mitochondria Different-Phenotype (%): 10%
  Population Mitotic Cells (%): 89%
  Population Normal (%): 94%
  Population Pyknosed Nuclei (%): 56%
  Population Tubulin-Different-Phenotype (%): 12%
  Total Cell Count: 128
[3]
  Population Apoptotic (%): 40%
  Population Fragmented Nuclei (%): 7%
  Population Healthy Nuclei (%): 49%
  Population Hoechst High Intensity Objects (%): 12%
  Population Membrane Permeable-Phenotype (%): 3%
  Population Mitochondria Different-Phenotype (%): 79%
  Population Mitotic Cells (%): 59%
  Population Normal (%): 87%
  Population Pyknosed Nuclei (%): 43%
  Population Tubulin-Different-Phenotype (%): 33%
  Total Cell Count: 253
[4]
  Population Apoptotic (%): 7%
  Population Fragmented Nuclei (%): 5%
  Population Healthy Nuclei (%): 45%
  Population Hoechst High Intensity Objects (%): 2%
  Population Membrane Permeable-Phenotype (%): 6%
  Population Mitochondria Different-Phenotype (%): 27%
  Population Mitotic Cells (%): 92%
  Population Normal (%): 97%
  Population Pyknosed Nuclei (%): 48%
  Population Tubulin-Different-Phenotype (%): 22%
  Total Cell Count: 294
[5]
  Population Apoptotic (%): 43%
  Population Fragmented Nuclei (%): 11%
  Population Healthy Nuclei (%): 38%
  Population Hoechst High Intensity Objects (%): 12%
  Population Membrane Permeable-Phenotype (%): 0%
  Population Mitochondria Different-Phenotype (%): 61%
  Population Mitotic Cells (%): 56%
  Population Normal (%): 87%
  Population Pyknosed Nuclei (%): 50%
  Population Tubulin-Different-Phenotype (%): 37%
  Total Cell Count: 307
[6]
  Population Apoptotic (%): 6%
  Population Fragmented Nuclei (%): 7%
  Population Healthy Nuclei (%): 53%
  Population Hoechst High Intensity Objects (%): 4%
  Population Membrane Permeable-Phenotype (%): 8%
  Population Mitochondria Different-Phenotype (%): 13%
  Population Mitotic Cells (%): 93%
  Population Normal (%): 95%
  Population Pyknosed Nuclei (%): 39%
  Population Tubulin-Different-Phenotype (%): 26%
  Total Cell Count: 164
[7]
  Population Apoptotic (%): 35%
  Population Fragmented Nuclei (%): 9%
  Population Healthy Nuclei (%): 58%
  Population Hoechst High Intensity Objects (%): 7%
  Population Membrane Permeable-Phenotype (%): 0%
  Population Mitochondria Different-Phenotype (%): 54%
  Population Mitotic Cells (%): 64%
  Population Normal (%): 92%
  Population Pyknosed Nuclei (%): 32%
  Population Tubulin-Different-Phenotype (%): 30%
  Total Cell Count: 308
[8]
  Population Apoptotic (%): 11%
  Population Fragmented Nuclei (%): 4%
  Population Healthy Nuclei (%): 73%
  Population Hoechst High Intensity Objects (%): 3%
  Population Membrane Permeable-Phenotype (%): 4%
  Population Mitochondria Different-Phenotype (%): 17%
  Population Mitotic Cells (%): 88%
  Population Normal (%): 96%
  Population Pyknosed Nuclei (%): 22%
  Population Tubulin-Different-Phenotype (%): 23%
  Total Cell Count: 399
[9]
  Population Apoptotic (%): 43%
  Population Fragmented Nuclei (%): 15%
  Population Healthy Nuclei (%): 44%
  Population Hoechst High Intensity Objects (%): 12%
  Population Membrane Permeable-Phenotype (%): 2%
  Population Mitochondria Different-Phenotype (%): 29%
  Population Mitotic Cells (%): 56%
  Population Normal (%): 87%
  Population Pyknosed Nuclei (%): 39%
  Population Tubulin-Different-Phenotype (%): 31%
  Total Cell Count: 368
[10]
  Population Apoptotic (%): 10%
  Population Fragmented Nuclei (%): 6%
  Population Healthy Nuclei (%): 77%
  Population Hoechst High Intensity Objects (%): 3%
  Population Membrane Permeable-Phenotype (%): 10%
  Population Mitochondria Different-Phenotype (%): 7%
  Population Mitotic Cells (%): 89%
  Population Normal (%): 96%
  Population Pyknosed Nuclei (%): 15%
  Population Tubulin-Different-Phenotype (%): 23%
  Total Cell Count: 260
[11]
  Population Apoptotic (%): 29%
  Population Fragmented Nuclei (%): 10%
  Population Healthy Nuclei (%): 69%
  Population Hoechst High Intensity Objects (%): 9%
  Population Membrane Permeable-Phenotype (%): 2%
  Population Mitochondria Different-Phenotype (%): 23%
  Population Mitotic Cells (%): 70%
  Population Normal (%): 90%
  Population Pyknosed Nuclei (%): 19%
  Population Tubulin-Different-Phenotype (%): 21%
  Total Cell Count: 462
[12]
  Population Apoptotic (%): 14%
  Population Fragmented Nuclei (%): 5%
  Population Healthy Nuclei (%): 83%
  Population Hoechst High Intensity Objects (%): 2%
  Population Membrane Permeable-Phenotype (%): 3%
  Population Mitochondria Different-Phenotype (%): 5%
  Population Mitotic Cells (%): 85%
  Population Normal (%): 97%
  Population Pyknosed Nuclei (%): 10%
  Population Tubulin-Different-Phenotype (%): 16%
  Total Cell Count: 731

## Cc1ccc(C(=O)Nc2cccc(C(F)(F)F)c2)cc1Nc1nc(-c2cccnc2)nc2c1cnn2C
[1]
  Population Apoptotic (%): 63%
  Population Fragmented Nuclei (%): 15%
  Population Healthy Nuclei (%): 33%
  Population Hoechst High Intensity Objects (%): 19%
  Population Membrane Permeable-Phenotype (%): 1%
  Population Mitochondria Different-Phenotype (%): 94%
  Population Mitotic Cells (%): 36%
  Population Normal (%): 80%
  Population Pyknosed Nuclei (%): 50%
  Population Tubulin-Different-Phenotype (%): 94%
  Total Cell Count: 318
[2]
  Population Apoptotic (%): 27%
  Population Fragmented Nuclei (%): 7%
  Population Healthy Nuclei (%): 25%
  Population Hoechst High Intensity Objects (%): 9%
  Population Membrane Permeable-Phenotype (%): 7%
  Population Mitochondria Different-Phenotype (%): 52%
  Population Mitotic Cells (%): 72%
  Population Normal (%): 90%
  Population Pyknosed Nuclei (%): 66%
  Population Tubulin-Different-Phenotype (%): 89%
  Total Cell Count: 162
[3]
  Population Apoptotic (%): 86%
  Population Fragmented Nuclei (%): 16%
  Population Healthy Nuclei (%): 7%
  Population Hoechst High Intensity Objects (%): 19%
  Population Membrane Permeable-Phenotype (%): 8%
  Population Mitochondria Different-Phenotype (%): 91%
  Population Mitotic Cells (%): 13%
  Population Normal (%): 80%
  Population Pyknosed Nuclei (%): 75%
  Population Tubulin-Different-Phenotype (%): 91%
  Total Cell Count: 200
[4]
  Population Apoptotic (%): 78%
  Population Fragmented Nuclei (%): 5%
  Population Healthy Nuclei (%): 13%
  Population Hoechst High Intensity Objects (%): 5%
  Population Membrane Permeable-Phenotype (%): 4%
  Population Mitochondria Different-Phenotype (%): 96%
  Population Mitotic Cells (%): 21%
  Population Normal (%): 94%
  Population Pyknosed Nuclei (%): 81%
  Population Tubulin-Different-Phenotype (%): 92%
  Total Cell Count: 190
[5]
  Population Apoptotic (%): 64%
  Population Fragmented Nuclei (%): 14%
  Population Healthy Nuclei (%): 38%
  Population Hoechst High Intensity Objects (%): 16%
  Population Membrane Permeable-Phenotype (%): 2%
  Population Mitochondria Different-Phenotype (%): 92%
  Population Mitotic Cells (%): 35%
  Population Normal (%): 83%
  Population Pyknosed Nuclei (%): 46%
  Population Tubulin-Different-Phenotype (%): 90%
  Total Cell Count: 330
[6]
  Population Apoptotic (%): 51%
  Population Fragmented Nuclei (%): 7%
  Population Healthy Nuclei (%): 43%
  Population Hoechst High Intensity Objects (%): 6%
  Population Membrane Permeable-Phenotype (%): 11%
  Population Mitochondria Different-Phenotype (%): 64%
  Population Mitotic Cells (%): 48%
  Population Normal (%): 93%
  Population Pyknosed Nuclei (%): 48%
  Population Tubulin-Different-Phenotype (%): 97%
  Total Cell Count: 172
[7]
  Population Apoptotic (%): 89%
  Population Fragmented Nuclei (%): 16%
  Population Healthy Nuclei (%): 10%
  Population Hoechst High Intensity Objects (%): 22%
  Population Membrane Permeable-Phenotype (%): 0%
  Population Mitochondria Different-Phenotype (%): 100%
  Population Mitotic Cells (%): 10%
  Population Normal (%): 77%
  Population Pyknosed Nuclei (%): 72%
  Population Tubulin-Different-Phenotype (%): 100%
  Total Cell Count: 225
[8]
  Population Apoptotic (%): 85%
  Population Fragmented Nuclei (%): 5%
  Population Healthy Nuclei (%): 24%
  Population Hoechst High Intensity Objects (%): 4%
  Population Membrane Permeable-Phenotype (%): 4%
  Population Mitochondria Different-Phenotype (%): 95%
  Population Mitotic Cells (%): 14%
  Population Normal (%): 95%
  Population Pyknosed Nuclei (%): 70%
  Population Tubulin-Different-Phenotype (%): 95%
  Total Cell Count: 205
[9]
  Population Apoptotic (%): 52%
  Population Fragmented Nuclei (%): 21%
  Population Healthy Nuclei (%): 45%
  Population Hoechst High Intensity Objects (%): 15%
  Population Membrane Permeable-Phenotype (%): 4%
  Population Mitochondria Different-Phenotype (%): 74%
  Population Mitotic Cells (%): 47%
  Population Normal (%): 84%
  Population Pyknosed Nuclei (%): 33%
  Population Tubulin-Different-Phenotype (%): 88%
  Total Cell Count: 371
[10]
  Population Apoptotic (%): 47%
  Population Fragmented Nuclei (%): 6%
  Population Healthy Nuclei (%): 63%
  Population Hoechst High Intensity Objects (%): 9%
  Population Membrane Permeable-Phenotype (%): 8%
  Population Mitochondria Different-Phenotype (%): 43%
  Population Mitotic Cells (%): 52%
  Population Normal (%): 90%
  Population Pyknosed Nuclei (%): 30%
  Population Tubulin-Different-Phenotype (%): 96%
  Total Cell Count: 230
[11]
  Population Apoptotic (%): 86%
  Population Fragmented Nuclei (%): 23%
  Population Healthy Nuclei (%): 15%
  Population Hoechst High Intensity Objects (%): 20%
  Population Membrane Permeable-Phenotype (%): 6%
  Population Mitochondria Different-Phenotype (%): 100%
  Population Mitotic Cells (%): 13%
  Population Normal (%): 79%
  Population Pyknosed Nuclei (%): 60%
  Population Tubulin-Different-Phenotype (%): 96%
  Total Cell Count: 258
[12]
  Population Apoptotic (%): 89%
  Population Fragmented Nuclei (%): 8%
  Population Healthy Nuclei (%): 29%
  Population Hoechst High Intensity Objects (%): 7%
  Population Membrane Permeable-Phenotype (%): 1%
  Population Mitochondria Different-Phenotype (%): 93%
  Population Mitotic Cells (%): 10%
  Population Normal (%): 92%
  Population Pyknosed Nuclei (%): 61%
  Population Tubulin-Different-Phenotype (%): 93%
  Total Cell Count: 209
